Results from ChEMBL document CHEMBL1128471, “Reversible inhibitors of the gastric (H+/K+)-ATPase. 4. Identification of an inhibitor with an intermediate duration of action” (J Med Chem, 1995).

Assays:
Rattus norvegicus [1] = assay: (§1) Inhibition of pentagastrin-stimulated gastric acid secretion in the anesthetized rat after iv administration; assay type: functional, Stomach
How it was run: (§2)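 Anesthetized, lumen-perfused rats were given pentagastrin to stimulate gastric acid secretion, and compounds were given iv. The value is an ED50 (µmol/kg iv) with 95% confidence limits, or percent inhibition ± SEM at a single 10 µmol/kg iv dose.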

Canis familiaris [2] = assay: Mean percent peak inhibition of histamine-stimulated gastric acid secretion in the heidenhain pouch dog following a single dose of 1 umol/kg through iv administration.; assay type: functional; conditions: Canis lupus familiaris, Stomach
Canis familiaris [3] = assay: Mean percent peak inhibition of histamine-stimulated gastric acid secretion in the heidenhain pouch dog following a single dose of 4 umol/kg through oral administration.; assay type: functional; conditions: Canis lupus familiaris, Stomach
[4] = target: Potassium-transporting ATPase (Sus scrofa, UniProt P19156); assay: (§3) Inhibition of K+ -stimulated gastric ATPase activity was measured using lyophilized gastric vesicles at pH 7; assay type: tissue-based, Stomach
Chain of Potassium-transporting ATPase (Sus scrofa, UniProt P19156) (P18434 whole entry): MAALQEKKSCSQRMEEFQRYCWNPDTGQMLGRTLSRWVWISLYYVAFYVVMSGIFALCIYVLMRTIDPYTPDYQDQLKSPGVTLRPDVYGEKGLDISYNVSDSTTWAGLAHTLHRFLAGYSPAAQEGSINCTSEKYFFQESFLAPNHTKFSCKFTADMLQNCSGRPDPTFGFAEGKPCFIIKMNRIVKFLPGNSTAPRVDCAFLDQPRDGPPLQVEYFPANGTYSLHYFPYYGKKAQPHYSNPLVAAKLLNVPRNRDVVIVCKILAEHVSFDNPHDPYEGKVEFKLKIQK
Chain of Potassium-transporting ATPase (Sus scrofa, UniProt P19156) (P19156 whole entry): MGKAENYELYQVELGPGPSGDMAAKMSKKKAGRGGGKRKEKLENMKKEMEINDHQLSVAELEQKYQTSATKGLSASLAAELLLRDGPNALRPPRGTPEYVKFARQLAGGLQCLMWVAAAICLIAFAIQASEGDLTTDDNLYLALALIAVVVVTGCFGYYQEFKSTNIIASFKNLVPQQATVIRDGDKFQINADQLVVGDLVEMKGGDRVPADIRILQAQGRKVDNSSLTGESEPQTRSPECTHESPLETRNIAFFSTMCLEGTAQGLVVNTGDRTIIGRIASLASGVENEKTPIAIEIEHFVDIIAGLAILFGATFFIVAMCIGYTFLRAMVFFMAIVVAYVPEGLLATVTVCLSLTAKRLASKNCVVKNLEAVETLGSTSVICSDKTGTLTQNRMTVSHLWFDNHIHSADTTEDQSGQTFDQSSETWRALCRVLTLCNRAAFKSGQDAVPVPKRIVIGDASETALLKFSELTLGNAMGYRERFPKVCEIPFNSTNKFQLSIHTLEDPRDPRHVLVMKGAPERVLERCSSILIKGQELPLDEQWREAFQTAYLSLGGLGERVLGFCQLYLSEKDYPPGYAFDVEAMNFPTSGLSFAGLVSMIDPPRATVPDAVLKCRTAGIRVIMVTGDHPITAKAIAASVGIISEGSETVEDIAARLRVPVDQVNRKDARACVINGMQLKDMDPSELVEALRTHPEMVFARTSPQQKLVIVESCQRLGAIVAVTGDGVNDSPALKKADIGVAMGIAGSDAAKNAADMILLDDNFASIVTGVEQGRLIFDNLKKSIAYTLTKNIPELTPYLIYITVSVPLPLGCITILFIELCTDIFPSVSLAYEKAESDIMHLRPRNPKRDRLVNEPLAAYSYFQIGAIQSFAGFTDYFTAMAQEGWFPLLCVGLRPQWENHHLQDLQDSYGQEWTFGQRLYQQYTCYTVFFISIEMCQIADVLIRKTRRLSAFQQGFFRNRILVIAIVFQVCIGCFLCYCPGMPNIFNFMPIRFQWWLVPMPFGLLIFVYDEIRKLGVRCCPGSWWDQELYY
How it was run: (§4)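 K+-stimulated ATPase activity was measured in lyophilized (permeabilized) gastric vesicles at pH 7. The value is an IC50, or percent inhibition at the stated concentration where no IC50 could be determined.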

[5] = target: T1, Potassium-transporting ATPase (Rattus norvegicus) (UniProt P09626+P18598); assay: as §1; assay type: functional, organism-based; conditions: Stomach; how it was run: as §2
[6] = target: T2, Potassium-transporting ATPase (Sus scrofa) (UniProt P18434+P19156); assay: as §3; assay type: tissue-based; design: concentration or dose not given beside the values; conditions: Stomach; concentration not given here; how it was run: as §4
Rattus norvegicus [7] = assay: Inhibition of pentagastrin-stimulated gastric acid secretion in the anesthetized rat at a single dose of 10 umol/kg iv; Insoluble; assay type: functional, organism-based; conditions: Stomach; how it was run: as §2
[8] = target: T2, Potassium-transporting ATPase (Sus scrofa); assay: Inhibition of K+ -stimulated gastric ATPase activity was measured using lyophilized gastric vesicles at pH 7 at 100; assay type: tissue-based; conditions: Stomach; concentration not given here; how it was run: as §4
[9] = target: T2, Potassium-transporting ATPase (Sus scrofa); assay: Inhibition of K+ -stimulated gastric ATPase activity was measured using lyophilized gastric vesicles at pH 7 at 10; assay type: tissue-based; conditions: Stomach; concentration not given here; how it was run: as §4
[10] = target: T2, Potassium-transporting ATPase (Sus scrofa); assay: as §3; assay type: tissue-based; conditions: Stomach; concentration not given here; how it was run: as §4
[11] = target: T3, Potassium-transporting ATPase (Sus scrofa, UniProt P18434+P19156); assay: as §3; assay type: tissue-based, Stomach; how it was run: as §4
T3 sequence (P18434 whole entry): as the sequence (P18434 whole entry) above
T3 sequence (P19156 whole entry): as the sequence (P19156 whole entry) above

[12] = target: T3, Potassium-transporting ATPase; assay: Inhibition of K+ -stimulated gastric ATPase activity was measured using lyophilized gastric vesicles at pH 7; Insoluble; assay type: tissue-based, Stomach
Rattus norvegicus [13] = assay: Inhibition of pentagastrin-stimulated gastric acid secretion in the anesthetized rat, ED50 (umol/kg iv) with 95% confidence limits.; assay type: functional; conditions: Stomach; how it was run: as §2
[14] = target: T1, Potassium-transporting ATPase (Rattus norvegicus); assay: Inhibition of pentagastrin-stimulated gastric acid secretion at a single dose of 10 umol/kg.; assay type: functional; conditions: Stomach; how it was run: as §2

Compound `CCC(=O)c1cnc2c(OCCOC)cccc2c1Nc1ccc(F)cc1C` has an Inhibition (Rattus norvegicus [1]) of 70%, an inhibition in vivo at 1 µmol/kg (Canis familiaris [2]) of 36% and an inhibition in vivo at 4 µmol/kg (Canis familiaris [3]) of 94%. It also gave an IC50 [4] of 2 µM.

For `CCCC(=O)c1cnc2c(OC)cccc2c1Nc1c(C)ccc(O)c1C`, the inhibition in vivo at 1 µmol/kg (Canis familiaris [2]) was 36%, the ED50 [5] was 5.6 µmol/kg and the inhibition [6] was 35%.

For `CCCC(=O)c1cnc2c(C(=O)O)cccc2c1Nc1ccccc1C`, the inhibition (Rattus norvegicus [7]) was “Insoluble” and the IC50 [4] was 5.9 µM.

`CCCC(=O)c1cnc2cc(CO)ccc2c1Nc1ccccc1C` gave an inhibition [8] of 44%.

For `CCCC(=O)c1cnc2ccc(-c3ccccc3)cc2c1Nc1ccccc1C`, the inhibition [9] was 35% and the inhibition (Rattus norvegicus [7]) was “Insoluble”.

For `CCCC(=O)c1cnc2c(OC)cccc2c1Nc1ccc([N+](=O)[O-])cc1C`, the inhibition [10] was 17%.

`CCCC(=O)c1cnc2c(OC)cccc2c1Nc1ccc(OC(C)=O)cc1C` showed an inhibition in vivo at 4 µmol/kg (Canis familiaris [3]) of 44% and an inhibition [10] of 25%.

Work on `CCCC(=O)c1cnc2c(OC)cccc2c1Nc1ccc(OC(=O)C(C)C)cc1C` yielded an inhibition in vivo at 4 µmol/kg (Canis familiaris [3]) of 25% and an inhibition [10] of 44%.

Work on `CCCC(=O)c1cnc2c(C3OC3CO)cccc2c1Nc1ccccc1C` (stereo in doubt; 29a) yielded an IC50 [11] of 3.1 µM.

`CCCC(=O)c1cnc2c(OC)cccc2c1Nc1cc(C)c(O)c(C)c1` was tested, and the IC50 [12] was “Insoluble”.

`CCCC(=O)c1cnc2c(C3CO3)cccc2c1Nc1ccccc1C` (stereo unspecified) showed an inhibition in vivo at 1 µmol/kg (Canis familiaris [2]) of 53%, an IC50 [4] of 3 µM and an ED50 (Rattus norvegicus [13]) of 3.1 µmol/kg.

Compound `CCCC(=O)c1cnc2c(C)cccc2c1Nc1cc(OC)ccc1OC` has an inhibition [14] of 28% and an inhibition [6] of 29%.

`CCCC(=O)c1cnc2cc(OC)ccc2c1Nc1ccccc1C` was tested, and the inhibition [14] was 28% and the inhibition [9] was 41%.
